Consider 36 compounds from ChEMBL document CHEMBL3351628, “2,4,5-Trisubstituted thiazole derivatives: a novel and potent class of non-nucleoside inhibitors of wild type and mutant HIV-1 reverse transcriptase” (Eur J Med Chem, 2014).

Data set [1] is described as follows: Retention time of the compound by HPLC analysis. It counts as physicochemical.
The test system of another data set is HEK-293T. The data set can be described thus: Cytotoxicity against HEK293T cells at 10 uM after 48 hrs. The format is cell-based. As to conditions: human. The gist of the method: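 HEK 293T cells incubated 48 h with compound at final 10 μM under the antiviral culture conditions, without virus. Viability read with a cell proliferation assay kit.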
For data set [2], the system named is Human immunodeficiency virus 1. The data set can be described thus: Antiviral activity against wild type HIV1 infected in HEK293T cells transfected with plasmid VSV-G/pNL4-3.luc.R-E- assessed as inhibition of viral replication after 48 hrs by luciferase reporter gene assay. The format is functional, organism-based, HEK-293T. The conditions noted are these: Human immunodeficiency virus 1, HEK-293T, 48 h; read-out: IC50. The gist of the method:
(§1)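 VSV-G-pseudotyped single-cycle virus: VSVG plasmid plus env-deficient pNL4-3.luc.R⁻E⁻ vector (wild type or RT-mutant) co-transfected into HEK 293T by calcium phosphate. Medium changed at 16 h, supernatant collected 48 h post-transfection, normalised by p24 ELISA to 0.2 ng p24/mL. HEK 293T targets seeded a day ahead; compound added 15 min before virus. Cells lysed 48 h post-infection, luciferase read. IC50 from dose–infectivity curves.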

The subject of data set [3] is Human immunodeficiency virus 1. The data set can be described thus: Antiviral activity against HIV1 infected in 293T cells assessed as time of 50% failure. It counts as functional.
Data set [4] concerns Human immunodeficiency virus 1. The data set can be described thus: Antiviral activity against HIV1 harboring reverse transcriptase K103N mutant infected in HEK293T cells transfected with plasmid VSV-G/pNL4-3.luc.R-E- assessed as inhibition of viral replication after 48 hrs by luciferase reporter gene assay relative HIV1. It counts as functional, HEK-293T.
Data set [5] deals with Human immunodeficiency virus 1. The data set can be described thus: Antiviral activity against HIV1 harboring reverse transcriptase K103N mutant infected in HEK293T cells transfected with plasmid VSV-G/pNL4-3.luc.R-E- assessed as inhibition of viral replication after 48 hrs by luciferase reporter gene assay. The format is functional, organism-based, HEK-293T. The conditions noted are these: Human immunodeficiency virus 1, HEK-293T, 48 h. Put shortly: as §1

In data set [6] the test system is Human immunodeficiency virus 1. The data set can be described thus: Antiviral activity against HIV1 harboring reverse transcriptase Y181C mutant infected in HEK293T cells transfected with plasmid VSV-G/pNL4-3.luc.R-E- assessed as inhibition of viral replication after 48 hrs by luciferase reporter gene assay relative HIV1. It counts as functional, HEK-293T.
Data set [7] deals with Human immunodeficiency virus 1. The data set can be described thus: Antiviral activity against HIV1 harboring reverse transcriptase Y181C mutant infected in HEK293T cells transfected with plasmid VSV-G/pNL4-3.luc.R-E- assessed as inhibition of viral replication after 48 hrs by luciferase reporter gene assay. It counts as functional, organism-based, HEK-293T. As to conditions: Human immunodeficiency virus 1, HEK-293T, 48 h. Put shortly:
as §1

pIC50: −log10 of the molar value. Where only a bound is given, the exact number is not on record here.

Consider `COc1ccc(-c2nc(NCc3cc([N+](=O)[O-])ccc3O)sc2Cc2ccccc2)cc1`, for which the Retention_time in data set [1] amounted to 45.27 min. In addition, the Activity entry in the data set with HEK-293T was “Non-toxic”. For the same compound, the pIC50 in data set [2] was 5.28.

`COc1ccc(CCNc2nc(-c3ccc(OC)cc3)c(Cc3ccccc3)s2)cc1` showed a Retention_time in data set [1] of 36.91 min. Moreover, the Activity entry with HEK-293T is “Non-toxic”. For the same compound, the pIC50 in data set [2] was under 5.00.

For the compound `CCN(CC)c1nc(-c2ccc(OC)cc2)c(Cc2ccccc2)s1`, in data set [1], the Retention_time is 29.77 min. Also, the Activity entry in the data set with HEK-293T is listed as “Non-toxic”. Further, in data set [2], the negative-log IC50 (pIC50) is 5.64.

`COc1ccc(-c2nc(NCc3cc(OC)c(OC)c(OC)c3)sc2Cc2ccccc2)cc1` yielded a Retention_time in data set [1] of 17.16 min. Moreover, the Activity entry in the data set on HEK-293T is “Non-toxic”. Also, in data set [2], the negative-log IC50 (pIC50) is under 5.00.

The compound `COc1ccc(CNc2nc(-c3ccccc3)c(Cc3ccccc3OC)s2)cc1` yielded a Retention_time in data set [1] of 27.75 min. Moreover, in the data set on HEK-293T, the Activity entry was “Non-toxic”. In addition, the negative-log IC50 (pIC50) in data set [2] was 6.89.

Compound `COc1ccc(CNc2nc(-c3ccccc3)c(Cc3ccc(C#N)cc3)s2)cc1` returned a Retention_time in data set [1] of 17.21 min. Besides, the Activity entry in the data set with HEK-293T was “Non-toxic”. Besides, in data set [2], the pIC50 is 5.32.

For the compound `CCN(CC)c1nc(-c2ccc(O)cc2)c(Cc2ccccc2)s1`, the Retention_time in data set [1] was 19.11 min. For the same compound, the Activity entry with HEK-293T is on record as “Non-toxic”. The pIC50 in data set [2] is 5.36.

In data set [1], `COc1ccc(Nc2nc(-c3ccccc3)c(Cc3ccccc3OC)s2)cc1` returned a Retention_time of 3.18 min. The Activity result in the data set with HEK-293T is “Non-toxic”. The negative-log IC50 (pIC50) in data set [2] was under 5.00.

In data set [1], `COc1ccc(CNc2nc(-c3cc(OC)ccc3OC)c(Cc3ccccc3)s2)cc1` showed a Retention_time of 18.55 min. In the data set with HEK-293T, the Activity entry is reported as “Non-toxic”. The pIC50 in data set [2] is 5.21.

In turn, `COc1ccc(CNc2nc(-c3ccccc3)c(Cc3ccccc3)s2)cc1` yielded a Retention_time in data set [1] of 28.38 min. In the data set with HEK-293T, the Activity result was “Non-toxic”. For the same compound, in data set [2], the pIC50 was 6.74.

For `COc1ccc(CNc2nc(-c3ccc(OC)cc3)c(C)s2)cc1`, the Retention_time in data set [1] is 13.3 min. For the same compound, the Activity result with HEK-293T was “Non-toxic”. Moreover, the pIC50 in data set [2] was 5.02.

On to `COc1ccc(CNc2nc(-c3ccc(Cl)cc3Cl)c(Cc3ccccc3)s2)cc1`, for which, in data set [1], the Retention_time was determined as 53.29 min. Moreover, in the data set on HEK-293T, the Activity result is reported as “Non-toxic”. Also, the negative logarithm of the IC50 (pIC50) in data set [2] is 6.85.

For the compound `COc1ccc(-c2nc(NCc3cccc([N+](=O)[O-])c3)sc2Cc2ccccc2)cc1`, the Retention_time in data set [1] was determined as 27.61 min. The Activity result with HEK-293T is given as “Non-toxic”. The negative-log IC50 (pIC50) in data set [2] is 5.83.

The compound `COc1ccc(-c2nc(/N=C/c3ccc(F)cc3)sc2Cc2ccccc2)cc1` registered a Retention_time in data set [1] of 14.58 min. In addition, in the data set with HEK-293T, the Activity entry is “Non-toxic”. Moreover, in data set [2], the pIC50 is under 5.00.

In data set [1], `COc1ccc(CN(C)c2nc(-c3ccc(OC)cc3)c(Cc3ccccc3)s2)cc1` gave a Retention_time of 47.61 min. Besides, the Activity result in the data set with HEK-293T was “Non-toxic”. Besides, the pIC50 in data set [2] is 6.43.

In data set [1], `COc1ccc(-c2nc(NCc3ccccc3)sc2Cc2ccccc2)cc1` yielded a Retention_time of 28.1 min. The Activity entry with HEK-293T was “Non-toxic”. Further, in data set [2], the negative logarithm of the IC50 (pIC50) is 6.19.

As for `Cc1cn([C@H]2C[C@H](N=[N+]=[N-])[C@@H](CO)O2)c(=O)[nH]c1=O` [ZIDOVUDINE], the Time in data set [3] turned out to be 7.7 h.

Compound `COc1ccc(-c2nc(NCc3ccc(C#N)cc3)sc2Cc2ccccc2)cc1` returned a Retention_time in data set [1] of 20.01 min. Besides, the Activity entry in the data set on HEK-293T was “Non-toxic”. Also, the negative logarithm of the IC50 (pIC50) in data set [2] is 6.35.

`COc1ccc(-c2nc(NCc3c(Cl)cccc3Cl)sc2Cc2ccccc2)cc1` had a Retention_time in data set [1] of 7.67 min. The Activity result with HEK-293T is “Non-toxic”. For the same compound, the negative-log IC50 (pIC50) in data set [2] is 5.14.

Compound `COc1ccc(CNc2nc(-c3ccc(OC)cc3)c(Cc3ccccc3)s2)cc1` registered a Retention_time in data set [1] of 29.14 min. Further, the Activity entry with HEK-293T is given as “Non-toxic”. For the same compound, the pIC50 in data set [2] is 6.51.

For `COc1ccc(-c2nc(NCc3ccc(N(C)C)cc3)sc2Cc2ccccc2)cc1`, the Retention_time in data set [1] is recorded as 33.97 min. For the same compound, the “fold change (FC)” value in data set [4] is 76; in data set [6], 82. Further, the Activity result with HEK-293T is recorded as “Non-toxic”. For the same compound, the pIC50 is 4.18 in data set [5], 6.06 in data set [2] and 4.15 in data set [7].

`COc1ccc(-c2nc(NCc3ccccc3OC)sc2Cc2ccccc2)cc1` came in with a Retention_time in data set [1] of 34.78 min. For the same compound, the Activity result in the data set on HEK-293T is recorded as “Non-toxic”. The pIC50 in data set [2] was 5.16.

As to `COc1ccc(CNc2nc(-c3ccc(F)cc3)c(Cc3ccccc3)s2)cc1`, the Retention_time in data set [1] stood at 33.02 min. For the same compound, the Activity entry in the data set on HEK-293T is listed as “Non-toxic”. Moreover, the pIC50 in data set [2] is 5.92.

Compound `COc1ccc(-c2nc(NCc3cccnc3)sc2Cc2ccccc2)cc1` registered a Retention_time in data set [1] of 10.25 min. Also, the Activity result in the data set on HEK-293T is reported as “Non-toxic”. Besides, in data set [2], the pIC50 is 5.33.

As for `COc1ccc(-c2nc(NCc3ccc(F)cc3)sc2Cc2ccccc2)cc1`, the Retention_time in data set [1] turned out to be 29.67 min. Also, in the data set on HEK-293T, the Activity result is reported as “Non-toxic”. Moreover, the pIC50 in data set [2] is 6.18.

For the compound `COc1ccc(-c2nc(NCc3ccc4ccccc4c3)sc2Cc2ccccc2)cc1`, the Retention_time in data set [1] was 72.49 min. Further, the Activity entry with HEK-293T was “Non-toxic”. Moreover, the pIC50 in data set [2] was 6.02.

In turn, `COc1ccc(-c2nc(NCc3ccc(O)c(OC)c3)sc2Cc2ccccc2)cc1` had a Retention_time in data set [1] of 14.86 min. Also, in the data set with HEK-293T, the Activity result is “Non-toxic”. The negative-log IC50 (pIC50) in data set [2] is 6.48.

Take `COc1ccc(CNc2nc(-c3ccc(OC)cc3)c(Cc3ccc([N+](=O)[O-])cc3)s2)cc1`: in data set [1], the Retention_time came to 26.68 min. For the same compound, the Activity result with HEK-293T is on record as “Non-toxic”. Besides, the pIC50 in data set [2] is under 5.00.

`COc1ccc(CNc2nc(-c3ccc(OC)cc3)c(Cc3ccc(F)cc3)s2)cc1`: the Retention_time in data set [1] amounted to 29.46 min. In addition, the Activity entry with HEK-293T was “Non-toxic”. In addition, the negative logarithm of the IC50 (pIC50) in data set [2] is under 5.00.

For `COc1ccc(-c2nc(NCc3ccc(O)cc3)sc2Cc2ccccc2)cc1`, in data set [1], the Retention_time is on record as 16.52 min. Further, the “fold change (FC)” value turned out to be 13 in data set [4] and 10 in data set [6]. The Activity result in the data set with HEK-293T is “Non-toxic”. Further, the pIC50 was 5.08 in data set [5], 6.19 in data set [2] and 5.18 in data set [7].

Turning to `COc1ccc(CNc2nc(-c3ccco3)c(Cc3ccccc3)s2)cc1`, the Retention_time in data set [1] is reported as 19.97 min. Also, the Activity result in the data set with HEK-293T was “Non-toxic”. In data set [2], the negative logarithm of the IC50 (pIC50) is 6.15.

As to `COc1ccc(-c2nc(NCc3ccc([N+](=O)[O-])cc3)sc2Cc2ccccc2)cc1`, the Retention_time in data set [1] is 28.54 min. Moreover, the Activity result in the data set on HEK-293T is “Non-toxic”. The pIC50 in data set [2] was 6.10.

As to `Cc1nnc(C(=O)NC(C)(C)c2nc(C(=O)NCc3ccc(F)cc3)c(O)c(=O)n2C)o1` [RALTEGRAVIR], the Time in data set [3] is 12 h.

In data set [1], `COc1ccc(CNc2nc(-c3ccc(OC)cc3)c(Cc3ccc(OC)cc3)s2)cc1` returned a Retention_time of 26.12 min. Further, the Activity result with HEK-293T is reported as “Non-toxic”. Moreover, the pIC50 in data set [2] was under 5.00.

In data set [1], `COc1ccc(-c2nc(NCc3cccc(OC)c3)sc2Cc2ccccc2)cc1` displayed a Retention_time of 27.45 min. Further, the Activity entry with HEK-293T is given as “Non-toxic”. In addition, in data set [2], the pIC50 was 6.09.

In the case of `COc1ccc(-c2nc(NCc3ccco3)sc2Cc2ccccc2)cc1`, the Retention_time in data set [1] stood at 19.65 min. The Activity result with HEK-293T is listed as “Non-toxic”. Besides, the pIC50 in data set [2] was 6.00.
